Bioassay records: PubChem, Johns Hopkins Ion Channel Center
TRPC4 PAM = positive allosteric modulators of TRPC4, primary screen, cell-based, mouse TRPC4beta, HEK293 mu-opioid, Fluo-4 calcium; Short transient receptor potential channel 4 (Mus musculus), Q9QUQ5; DAMGO EC20, Fluo-4 Ca2+ flux; hits give high values; B-score at 10 µM; 310,000 tested, 0.42% active;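 active = B-score of calcium response area above 5 SD of library B-scores, with initial fluorescence ratio within 5 SD of library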
TRPC6 inhibitor = mouse TRPC6 channel inhibitors, primary screen, cell-based, HEK293, membrane potential dye. ACh-evoked depolarization; hits give low values. 310,000 tested, 1.1% active. B-score at 10 µM;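 active = B-score under library mean minus 3 SD, initial fluorescence not abnormally high, positive integrated signal ratio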;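 note: B-score derived from integrated fluorescence ratio over the kinetic read; more negative B-score means stronger inhibition of depolarization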
TRPC4 act = activators of mouse TRPC4 channel, primary screen, Fluo4 calcium, HEK293 TRPC4beta/mu-opioid cells | B-score at 10 µM | 310,000 tested, 0.49% active | Short transient receptor potential channel 4 (Mus musculus), Q9QUQ5 | Fluo4 calcium fluorescence; hits give high values;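 active = B-score above 5 SD of library B-scores, and initial fluorescence ratio not above library mean plus 5 SD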;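 note: positive B-score marks a calcium rise read as TRPC4 activation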
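Assay system: HEK293 stable line with TRPC4beta plus mu-opioid receptor; schedule: 45 min room-temperature Fluo4 loading, 110 s read; technique: kinetic Fluo4 calcium fluorescence; evaluation: integrated baseline-normalised fluorescence ratio, converted to per-well B score; controls: buffer (low) and maximal DAMGO (high)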
TRPC4 block = inhibitors of mouse TRPC4 channel, primary screen, Fluo4 calcium, HEK293 TRPC4beta/mu-opioid cells; Short transient receptor potential channel 4 (Mus musculus), Q9QUQ5; DAMGO-evoked Fluo4 calcium flux; hits give low values; B-score at 10 µM; 300,000 tested, 0.39% active; AID 2247, 2010;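 active = B-score over 3 SD under the library average, no early fluorescence shift, positive overall ratio signal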
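Assay system: Stable TRPC4beta/mu-opioid receptor HEK293 cells | Reagent: DAMGO in two steps, submaximal then maximal | Compound dosing: Single concentration per test compound | Signal: Fluo4 Ca2+ flux fluorescence | Evaluation: Per-well B score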
TRPC6 activator = mouse TRPC6 channel activators, primary screen, cell-based, HEK293, membrane potential dye. 310,000 tested, 0.13% active. Short transient receptor potential channel 6 (Mus musculus), Q61143. B-score at 10 µM. HEK293-TRPC6 membrane potential dye fluorescence; hits give high values;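 active = B-score of the integrated fluorescence ratio above library mean plus 3 SD, and starting fluorescence ratio within library mean plus 5 SD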;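 note: higher score means more depolarization so channel activation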
TRPC4 spec 2 = second check of whether TRPC6 inhibitors also affect mouse TRPC4; shares compounds with TRPC6 inhibitor; HEK293 TRPC4/MOR, membrane potential dye fluorescence; channel activated by saturating DAMGO dose; inhibition, % at 10 µM; 920 tested, 42% active;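 active = compounds whose fluorescence signal differed from control wells by over 3 SD, either direction, in both duplicate plates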
TRPC4 spec = mouse TRPC4 modulation by TRPC6 hits, confirmation, selectivity assay for TRPC6 inhibitor project, cell-based, HEK293 TRPC4/mu-opioid, membrane potential dye; shares compounds with TRPC6 inhibitor; membrane potential fluorescence; activity change, negative = inhibition, % at 10 µM; 920 tested, 61% active;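 active = rise or fall in signal beyond 3 SD of buffer-only wells in both replicate plates, either sign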;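 note: integrated kinetic ratio of fluorescence range over baseline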
HEK293 MPD ctr 2-1 = nonspecific membrane potential effects, parental HEK293, confirmation, counter-screen for TRPC6 inhibitor project, cell-based, second counter screen. parental HEK293 membrane potential dye fluorescence; maximal acetylcholine challenge after compound addition. signal change vs control, % at 10 µM. 920 tested, 31% active. shares compounds with TRPC6 inhibitor. AID 2779, 2010;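 active = membrane potential signal moving either way by over 3 SD of the maximum-effect control, in both duplicate plates, meaning non-specific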
HEK293 MPD ctr-1 = membrane potential modulation in parental HEK293, confirmation, counter-screen for TRPC6 inhibitor project, cell-based. 920 tested, 60% active. shares compounds with TRPC6 inhibitor. parental HEK293 membrane potential dye fluorescence. membrane potential signal change, % at 10 µM;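 active = membrane potential signal shifting up or down by more than 3 SD of buffer-only wells, on both duplicate plates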
HEK293 MPD ctr-2 = parental HEK293 membrane potential modulation, confirmation, counter-screen for TRPC6 modulator project, cell-based. shares compounds with TRPC6 inhibitor. membrane potential dye fluorescence. membrane potential signal change, % at 10 µM. 2,400 tested, 51% active. AID 488924, 2010;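 active = membrane potential signal moves up or down beyond 5 SD from buffer-only wells, on both duplicate plates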
HEK293 MPD ctr 2-2 = parental HEK293 nonspecific activity of TRPC6 modulators, second screen. shares compounds with TRPC6 inhibitor. membrane potential dye fluorescence; after compound, maximal acetylcholine stimulation. inhibition, % at 10 µM. 2,400 tested, 14% active;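 active = membrane potential signal drops by more than 5 SD from the mean control signal, in both duplicate plates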
TRPC4 ctr mod = TRPC4 modulation by TRPC6 hit compounds, confirmation, selectivity assay for TRPC6 modulator project, cell-based, HEK293 TRPC4/mu-opioid, membrane potential dye, mouse; shares compounds with TRPC6 inhibitor; membrane potential fluorescence; percent change from control (negative = decrease, positive = increase), % at 10 µM; 2,400 tested, 69% active; AID 488927, 2010;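 active = membrane potential signal moved up or down beyond 5 SD of buffer control wells, in both duplicate plates, actives on both sides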
TRPC4 ctr inh 2 = second check of whether TRPC6 modulators also affect mouse TRPC4; inhibition, % at 10 µM; AID 488928; shares compounds with TRPC6 inhibitor; HEK293 TRPC4/mu-opioid, membrane potential dye fluorescence; stimulated with maximal-effect DAMGO; 2,400 tested, 55% active;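 active = drop in membrane potential signal beyond 5 SD of the control wells in both duplicate plates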;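 note: TRPC4 counter screen for TRPC6 hits run under conditions tuned for TRPC6 not TRPC4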
TRPC6 inh conf = mouse TRPC6 channel inhibitors, confirmation, HEK293 cells, membrane potential dye, duplicate; shares compounds with TRPC6 inhibitor; ACh-evoked depolarization; inhibition, % at 10 µM; 3,300 tested, 43% active;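 active = fluorescence ratio falls more than 5 SD below the full-stimulation control mean, in both duplicate runs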;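 note: integrated fluorescence ratio of peak minus minimum over baseline after agonist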
TRPC6 act confirm = mouse TRPC6 channel activators, confirmation, HEK293 cells, membrane potential dye, duplicate | HEK293-TRPC6 membrane potential dye fluorescence, FDSS | activation, % at 10 µM | shares compounds with TRPC6 inhibitor | 2,800 tested, 11% active;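 active = ratio signal rise beyond 5 SD above unstimulated control wells' mean, seen in both duplicate runs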
Large screens that a line does not name were inactive (follow-up assays come after a bar, where shown). Only some compounds are listed: those with a hit (about 2.3% of all), similar ones and a draw of the others.

Cc1ccc(C(=O)C[n+]2cc(-c3ccc(C)cc3)n3c2CCCCC3)cc1	TRPC6 inhibitor -5.4, TRPC6 activator 12 | HEK293 MPD ctr-2 265% | HEK293 MPD ctr 2-2 inactive | TRPC4 ctr mod 48% | TRPC4 ctr inh 2 42% | TRPC6 inh conf 51% | TRPC6 act confirm 90%
COC(=O)COc1ccc(S(=O)(=O)N2CCCCC2)cc1[N+](=O)[O-]	TRPC6 inhibitor -5.3 | HEK293 MPD ctr-2 inactive | HEK293 MPD ctr 2-2 inactive | TRPC4 ctr mod inactive | TRPC4 ctr inh 2 44% | TRPC6 inh conf inactive | TRPC6 act confirm inactive
Cc1cc(S(=O)(=O)NCC(c2ccc3c(c2)OCO3)N2CCOCC2)ccc1F (centres undefined)	none
O=C(C1=COCCO1)N1CCN(C(c2ccccc2)c2ccccc2)CC1	TRPC6 inhibitor -7 | TRPC4 spec 2 inactive | TRPC4 spec 1.6% | HEK293 MPD ctr 2-1 inactive | HEK293 MPD ctr-1 1.7% | TRPC6 inh conf inactive
O=C(Nc1ccccc1)C1=C[C@H](c2ccc(C(F)(F)F)cc2)C[C@H](OCc2ccc(CO)cc2)O1	none
COc1ccc(Nc2cc(C)nc3c(C)cccc23)cc1OC	TRPC6 inhibitor -5.05 | HEK293 MPD ctr-2 -145.0% | HEK293 MPD ctr 2-2 inactive | TRPC4 ctr mod -30.5% | TRPC4 ctr inh 2 55.0% | TRPC6 inh conf 44.0% | TRPC6 act confirm inactive
CCOC(=O)CN1N=C(/C=C/c2ccccc2)CCC1=O	none
Cc1nn(CC(=O)Nc2cccnc2)c(C)c1[N+](=O)[O-]	none
